Holding throughout (assay type): functional, organism-based
Assay [1] has as its system Leishmania infantum. Briefly: Antileishmanial activity against GFP-tagged at NH2 terminus Leishmania infantum promastigotes overexpressing LiABCG6 assessed as cell viability after 72 hrs by MTT assay. Put shortly:
(§1)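 L. infantum promastigotes (strain MHOM/ES/1993/BCN-99) grown at 28°C in modified RPMI 1640 with 20% heat-inactivated fetal bovine serum. Drug sensitivity was measured by MTT-based assay. IC50 was taken as the drug concentration giving half-maximal inhibition of cellular growth rate.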
A general note: Tetrazolium assays rely on reduction of a dye to a coloured formazan, in cell work by metabolically active cells.

For assay [2], the system named is Leishmania infantum. Briefly: Antileishmanial activity against Leishmania infantum promastigotes overexpressing LiABCG6 assessed as cell viability after 72 hrs by MTT assay. Put shortly: as §1
For assay [3], the system named is Leishmania infantum. Nature of the assay: Antileishmanial activity against GFP-tagged at COOH terminus Leishmania infantum promastigotes overexpressing LiABCG6 assessed as cell viability after 72 hrs by MTT assay. The method, boiled down: as §1

What is called IC50 is the concentration that inhibits the measured activity by half.

On to `CCN(CC)CCCCCCNc1cc(OC)cc2c(C)ccnc12` [SITAMAQUINE], for which the IC50 amounted to 7.8 µM in the assay on Leishmania infantum [1], 14.3 µM in the assay on Leishmania infantum [2] and 15.2 µM in the assay on Leishmania infantum [3].

`CC(=O)N1CCN(c2ccc(OCC3COC(Cn4ccnc4)(c4ccc(Cl)cc4Cl)O3)cc2)CC1` (configuration not stated) [KETOCONAZOLE]: in the assay on Leishmania infantum [2], the IC50 amounted to 19.3 µM.

With `CCN(CC)CCCC(C)Nc1ccnc2cc(Cl)ccc12` (configuration not stated) [CHLOROQUINE], the IC50 with Leishmania infantum [2] came to 24.1 µM.

Regarding `COc1cc(NC(C)CCCN)c2ncccc2c1` (configuration not stated) [PRIMAQUINE], the IC50 with Leishmania infantum [2] stood at 54.9 µM.

Take `CC[C@@]1(O)C(=O)OCc2c1cc1n(c2=O)Cc2cc3ccccc3nc2-1` [CAMPTOTHECIN]: the IC50 in the assay on Leishmania infantum [2] turned out to be 34.4 µM.

Take `CCCCCCCCCCCCCCCCOP(=O)([O-])OCC[N+](C)(C)C` [MILTEFOSINE]: the IC50 was 5.6 µM in the assay with Leishmania infantum [1], 12.9 µM with Leishmania infantum [2] and 13.6 µM in the assay on Leishmania infantum [3].

Consider `CCCCCCCCCCCCCCCCCCOP(=O)([O-])OC1CC[N+](C)(C)CC1` [PERIFOSINE], for which the IC50 in the assay with Leishmania infantum [1] turned out to be 4.2 µM; in the assay with Leishmania infantum [2] it was 11 µM; with Leishmania infantum [3], 12.2 µM.

For the compound `OC(c1cc(C(F)(F)F)nc2c(C(F)(F)F)cccc12)C1CCCCN1` (configuration not stated) [MEFLOQUINE], in the assay on Leishmania infantum [2], the IC50 was determined as 7 µM.

For `CCCCCCCCCCCCCCCCCCOCC(COP(=O)([O-])OCC[N+](C)(C)C)OC` (configuration not stated) [EDELFOSINE], the IC50 with Leishmania infantum [1] came out at 4.8 µM; in the assay on Leishmania infantum [2], 11.3 µM; with Leishmania infantum [3], 12.9 µM.

The record behind these values is ChEMBL document CHEMBL1275503, “Characterization of an ABCG-like transporter from the protozoan parasite Leishmania with a role in drug resistance and transbilayer lipid movement” (Antimicrob Agents Chemother, 2008).
